Source: PubChem
RGS4 pot – RGS4 potentiators or activators, primary screen, cell-based, HEK293 M3R inducible RGS4, calcium flux; hit rate 0.92% among 310,000; carbachol calcium flux Fluo4; hits give low values; AID 463111, 2010; B-score at 10 µM;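 active = B-score of the integrated calcium signal more than 4 SD below the library mean, with starting fluorescence not abnormally high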;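 also: negative B-score means reduced calcium response which marks RGS4 activation or potentiation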
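System – HEK293 FlpIn-TREx cells, stable M3R, doxycycline-inducible RGS4 · Reagent – ECmax carbachol challenge · Times – compound preincubation 20 min at room temperature before agonist · Technique – Fluo4 fluorescence kinetic imaging of calcium · Measure – B score of integrated Fluo4 ratio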
MrgX1 agonist – agonists of human MrgX1 receptor, primary screen, HEK293 cells, Fluo-4 calcium flux; B-score at 10 µM; hit rate 0.44% among 310,000; Fluo-4 calcium fluorescence, agonist mode; hits give high values;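 active = calcium response B-score plate-corrected fluorescence ratio at least 3 library SD, with starting fluorescence B-score inside 5 SD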
Target sequence (Q96LB2 whole entry, looked up): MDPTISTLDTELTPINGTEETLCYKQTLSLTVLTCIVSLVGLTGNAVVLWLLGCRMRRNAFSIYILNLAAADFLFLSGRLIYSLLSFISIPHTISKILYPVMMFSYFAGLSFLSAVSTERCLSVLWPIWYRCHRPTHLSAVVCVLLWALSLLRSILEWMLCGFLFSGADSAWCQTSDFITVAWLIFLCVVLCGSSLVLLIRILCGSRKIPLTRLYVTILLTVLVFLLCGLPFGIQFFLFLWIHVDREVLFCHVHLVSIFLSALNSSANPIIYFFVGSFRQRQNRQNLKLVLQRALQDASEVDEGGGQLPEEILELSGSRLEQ
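Assay system: stable human MrgX1 HEK293 cell line. Quantity: 15,000 cells per well. Schedule: cells plated overnight, dye loaded 0.5 h 37 °C, 0.5 h room temperature. Detection: Fluo-4 NW calcium-flux fluorescence, kinetic read. Read-out basis: peak-minus-minimum fluorescence over baseline, converted to B scores. Control set: positive and negative control wells on each plate.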
MrgX1 allo act – positive allosteric modulators of MrgX1, primary screen, HEK293 cells, Fluo-4 calcium flux | B-score at 10 µM | AID 588675, 2011 | hit rate 0.63% among 310,000 | FDSS; hits give high values;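 active = plate-corrected calcium response at least 3 library SD above typical, normal starting fluorescence, not activating the receptor alone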;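 also: compound read alongside a low EC10 to EC30 dose of BAM8-22 agonist; peak minus trough fluorescence over baseline measured at the second addition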
MrgX1 antagonist – antagonists of human MrgX1 receptor, primary screen, HEK293 cells, Fluo-4 calcium flux | AID 588676, 2011 | B-score at 10 µM | BAM8-22 antagonism; hits give low values | Mas-related G-protein coupled receptor member X1 (Homo sapiens), Q96LB2 | hit rate 1.3% among 310,000;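 active = calcium-response B-score plate-corrected more than 3 library SD below zero, starting fluorescence within 5 deviations, no agonist response on first addition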;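 also: peak minus trough fluorescence over baseline after final BAM8-22 challenge near maximal dose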
RGS4 block – RGS4 inhibitors, primary screen, cell-based, HEK293 M3R inducible RGS4, calcium flux. Regulator of G-protein signaling 4 (Homo sapiens), P49798. Fluo-4 calcium flux; hits give high values; triggered by carbachol at its EC20. B-score at 10 µM. hit rate 0.45% among 310,000;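 active = B-score, a plate-corrected calcium signal, over three deviations above library mean, with baseline fluorescence within five deviations of library mean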;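 also: RGS4 expression induced by doxycycline in cells with stable M3 receptor; B-score is computed from the integrated fluorescence ratio over baseline after carbachol; higher B-score means a larger calcium signal and so more RGS4 inhibition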
Target sequence (P49798 whole entry, looked up): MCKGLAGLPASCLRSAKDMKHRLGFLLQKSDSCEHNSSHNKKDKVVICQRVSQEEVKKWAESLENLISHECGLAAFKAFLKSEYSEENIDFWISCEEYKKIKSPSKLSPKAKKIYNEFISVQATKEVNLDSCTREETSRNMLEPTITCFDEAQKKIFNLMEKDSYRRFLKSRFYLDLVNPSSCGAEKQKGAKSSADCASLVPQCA
The depositor's hits bear a star; i = inactive; x = no result given. Rows were chosen to be rich in hits. Some 3.5% of all compounds tested hit in one or more screens of this group.

SMILES	RGS4 pot	MrgX1 agonist	MrgX1 allo act	MrgX1 antagonist	RGS4 block
Cc1ncc(CO)c(/C=N/NC(=O)c2ccc(Br)cc2)c1O	i	i	i	i	8.4*
COc1ccc(C(=O)NC(=S)NNC(=O)Cc2cccs2)cc1	i	55*	i	i	i
Cn1c(=O)cc(Nc2ccccc2)c2c(=O)n(-c3ccccc3)c(=O)n(-c3ccccc3)c21	i	i	i	i	i
CN(C)CCCNCC(=O)NN(c1ccccc1)c1ccccc1	i	i	i	i	i
Cc1nn(C)cc1C1C2=C(CC(C)(C)CC2=O)N(c2ccccc2)C2=C1C(=O)CC(C)(C)C2	i	i	i	i	i
COc1ccc2c(c1OC)C(=O)OC2N1C(=O)CC[C@H]1C(=O)Nc1ccc2c(c1)OCO2 (stereo not given in full)	i	i	i	i	i
CC1CC(C)CN(C(=O)c2ccccc2Nc2ccc(SC(F)F)cc2)C1 (stereo not given)	-7.4*	i	i	i	i
CN1CCN(C(=O)/C=C/c2c(F)cccc2Cl)CC1	i	i	i	i	i
CC(C)Nc1ccc(Nc2ccnc3cc4ccccc4cc23)cc1	-9.9*	i	i	i	i
CCOC(=O)c1cc(-c2ccc(/C=C3/C(=O)N(c4ccc(C(=O)O)cc4)N=C3C)o2)ccc1Cl	-7.3*	i	i	i	i
Cc1cc2nc(/C=C/c3nc4cc(C)c(C)cc4[nH]3)[nH]c2cc1C	i	i	i	i	i
Cc1cc2sc3ccccc3c(=O)c2c(C)c1O	i	i	i	i	i
Cc1nc2c([nH]c3ccccc32)c(=O)n1N	i	i	i	i	i
CSCCC(NC(=O)c1ccco1)C(=O)Nc1ccncc1 (stereo not given)	i	i	i	i	i
Cc1csc(N/N=C/c2ccc(O)c([N+](=O)[O-])c2)n1	i	i	i	-6*	i
Cc1ccc(C(=O)N/N=C/C=C/c2ccccc2)o1	i	i	i	-7*	i
CCCCCCn1nc(C(=O)OCC(=O)NC2CCS(=O)(=O)C2)c2ccccc2c1=O (stereo not given)	i	i	i	i	i
Cc1c2n(c3ccccc13)CCN(C)C2	i	i	i	i	i
CCn1c(SCc2cccc(C(F)(F)F)c2)nnc1-c1ccco1	i	i	i	-6.4*	i
C#CCOCCOCCOCCNc1nc(N2CCN(C(=O)CCCCCCCCCCNC(=O)Cn3cc(CCCCCN)nn3)CC2)nc(N2CCN(C(=O)CCCCCCCCCCNC(=O)[C@@H]([C@H](C)O)n3cc(C)nn3)CC2)n1	x	i	11*	i	x
C=CCOc1ccccc1CNCCc1ccc(S(N)(=O)=O)cc1	i	i	i	i	i
O=C(CCNS(=O)(=O)c1ccc(Br)s1)NCc1ccc2c(c1)OCO2	i	i	i	i	i
C=CCOc1ccccc1/C=c1\sc2nc(=O)c(C)nn2c1=O	i	28*	i	i	i
CCOc1cccc(NC(=O)/C(C#N)=C\c2cn(CC(=O)O)c3ccccc23)c1	i	i	i	i	i
CCCn1cc(CN2CCC(N3CCC(C(=O)N4CCOCC4)CC3)CC2)c(C)n1	i	i	i	i	i
SMILES	RGS4 pot	MrgX1 agonist	MrgX1 allo act	MrgX1 antagonist	RGS4 block
COc1cc(NS(=O)(=O)c2ccc(NC(=O)/C=C/C(=O)O)cc2)nc(OC)n1	i	i	i	i	i
COc1ccc(N2C(=O)CCC(C(=O)N3CCCCC3)C2c2ccc(F)cc2)cc1 (stereo not given)	i	i	i	i	i
CN(c1ccc([N+](=O)[O-])cc1C(N)=O)C1CCCCC1	i	i	i	i	i
CCOC(=O)c1c(NC(=S)Nc2ccccc2)sc2c1CCN(CCc1ccccc1)C2	x	i	i	-5*	x
C/C(Sc1nnc(Cc2ccccc2)o1)=C(/O)c1ccccc1	i	i	i	i	i
COc1sc(SC)cc1/C=N/NC(=O)c1ccncc1	i	i	i	i	i
CCN(CC)C(=O)c1sc2nc(-c3cccs3)cc(-c3cccs3)c2c1N	i	i	i	-7.2*	i
CC(C)(C)c1ccc(OCC(=O)NNC(=S)NC(=O)c2ccco2)c(Br)c1	-10*	i	i	i	i
C#CCOCCOCCOCCNc1nc(N2CCN(C(=O)CCCCCCCCCCNC(=O)[C@H](CCCCN)n3cc(C[C@@H](C)CC)nn3)CC2)nc(N2CCN(C(=O)CCCCCCCCCCNC(=O)[C@@H]([C@H](C)O)n3cc(C)nn3)CC2)n1	x	i	6.9*	i	x
N#CCCN(Cc1cccnc1)S(=O)(=O)c1ccc(S(=O)(=O)NC2CCCCC2)cc1	i	i	i	-5.6*	i
Cc1csc(N/N=C/c2c(F)cccc2Cl)n1	i	i	9.8*	i	i
C#CCOCCOCCOCCNc1nc(N2CCN(C(=O)CCCCCCCCCCNC(=O)[C@H]([C@@H](C)CC)n3cc(CCCCN=C(N)N)nn3)CC2)nc(N2CCN(C(=O)CCCCCCCCCCNC(=O)[C@H](CCCN=C(N)N)n3cc(C[C@@H](C)CC)nn3)CC2)n1	x	33*	i	i	x
Cc1ccc(N(C(=O)CNC(=O)c2ccco2)C(C(=O)NCC2CCCO2)c2ccccc2)c(C)c1 (stereo not given)	i	i	i	i	i
CCN1CCN(Cc2ccc(NC(=O)c3cc(NC(=O)C(=O)c4c[nH]c5ccccc45)cc(OC)c3)cc2C(F)(F)F)CC1	i	i	i	i	i
COc1ccc(O)c(/C=C2/SC(=S)N(Cc3ccccc3)C2=O)c1	i	i	i	-5.1*	i
CC(C)NC(=O)c1sc(=S)n2c1[nH]c(=O)c1ccc(C(=O)NCCc3ccc(Cl)cc3)cc12	-8.2*	i	i	-5.9*	i
Cc1c2cnn(CC(=O)NCCN3CCOCC3)c(=O)c2c(C)n1Cc1ccc(F)cc1	i	i	i	-5.8*	i
Cc1cccc(C(=O)N2CCN(S(=O)(=O)N3CCCCCC3)CC2)c1	i	i	i	i	i
CCOC(=O)c1sc2nc(C)nc(SCC(=O)N(C)C3CCS(=O)(=O)C3)c2c1C (stereo not given)	i	i	i	i	i
